Source: paper PMC6548570 (Bioorganic & medicinal chemistry, 2019)

How the values were obtained:
[1] = biological target: sigma-2 (Homo sapiens, UniProt Q5BJF2); experiment: Radioligand binding assay against sigma-2; details: for pKi ± SEM Sigma-2: displacement of [3H]-DTG, <5 = not >50% inhibition at 10 μM single concentration
[2] = Mouse liver microsomal; assay type: in vitro ADME; details: 37 °C
Method in brief: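 Mouse liver microsomes (0.4 mg/mL) with NADPH in 0.5 M phosphate buffer, test compound at 10 μM. T0 samples quenched at once with 2 volumes ice-cold acetonitrile; others shaken 60 min at 37 °C, then quenched likewise. Verapamil-HCl as control. After centrifugation, parent quantified by UPLC/MS (SRM). % remaining = (60 min/0 min concentration)×100; duplicate runs, mean reported.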

[3] = biological target: sigma-1 (Homo sapiens, UniProt Q99720); experiment: Radioligand binding assay against sigma-1
sigma-1, sequence (Q99720 whole entry): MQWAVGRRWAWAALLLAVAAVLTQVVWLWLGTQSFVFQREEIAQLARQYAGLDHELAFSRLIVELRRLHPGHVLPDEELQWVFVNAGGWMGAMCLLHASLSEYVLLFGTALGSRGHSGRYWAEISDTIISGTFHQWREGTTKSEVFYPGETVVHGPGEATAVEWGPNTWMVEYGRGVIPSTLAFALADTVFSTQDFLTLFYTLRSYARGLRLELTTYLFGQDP

sigma-2, sequence (Q5BJF2 whole entry): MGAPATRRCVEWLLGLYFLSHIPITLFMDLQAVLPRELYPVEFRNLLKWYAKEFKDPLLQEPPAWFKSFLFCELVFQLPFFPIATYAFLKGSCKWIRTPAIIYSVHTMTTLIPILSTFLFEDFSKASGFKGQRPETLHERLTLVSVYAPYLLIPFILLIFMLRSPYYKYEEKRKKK

Structure (SMILES) | activity against sigma-2 (in words) [1] | pKi ± SEM Sigma-2 [1] [M] | also measured
O=C(c1nn(-c2ccccc2)c2c1CC(NCc1ccc(F)cc1)CC2)N1CCCCC1 (stereo not shown) [7aa, (5-((4-Fluorobenzyl)amino)-1-phenyl-4,5,6,7-tetrahydro-1H-indazol-3-yl)(piperidin-1-yl)methanone] | no activity | <5 | –
O=C(c1nn(-c2ccccc2)c2c1CC(NCc1ccccc1)CC2)N1CCCCC1 (stereo not shown) [7ab, (5-(Benzylamino)-1-phenyl-4,5,6,7-tetrahydro-1H-indazol-3-yl)(piperidin-1-yl)methanone] | – | – | consumption by liver microsomes after 60 minutes (in words) [2]: nearly-completely consumed
O=C(c1nn(-c2ccccc2)c2c1CC(NCCc1ccc(C(F)(F)F)cc1)CC2)N1CCCCC1 (stereo not shown) [7ac, (1-Phenyl-5-((4-(trifluoromethyl)phenethyl)amino)-4,5,6,7-tetrahydro-1H-indazol-3-yl)(piperidin-1-yl)methanone] | – | <5 | –
O=C(c1nn(-c2ccccc2)c2c1CC(NCCc1cccc(O)c1)CC2)N1CCCCC1 (stereo not shown) [7af, (5-((3-Hydroxyphenethyl)amino)-1-phenyl-4,5,6,7-tetrahydro-1H-indazol-3-yl)(piperidin-1-yl)methanone] | – | <5 | –
O=C(c1nn(Cc2ccccc2)c2c1CC(NCCc1ccncc1)CC2)N1CCCCC1 (stereo not shown) [7ag, (1-Benzyl-5-((2-(pyridin-4-yl)ethyl)amino)-4,5,6,7-tetrahydro-1H-indazol-3-yl)(piperidin-1-yl)methanone] | – | <5 | –
O=C(c1nn(Cc2ccccc2)c2c1CC(NCc1ccc(F)cc1)CC2)N1CCCCC1 (stereo not shown) [7ah, (1-Benzyl-5-((4-fluorobenzyl)amino)-4,5,6,7-tetrahydro-1H-indazol-3-yl)(piperidin-1-yl)methanone] | – | <5 | –
O=C(c1c2c(nn1-c1ccccc1)CCC(NCc1ccc(F)cc1)C2)N1CCCCC1 (stereo not shown) [7ba, (5-((4-Fluorobenzyl)amino)-2-phenyl-4,5,6,7-tetrahydro-2H-indazol-3-yl)(piperidin-1-yl)methanone] | – | – | fold more potent against sigma-2 compared to N-1 regioisomer 7aa ([1]; N-2 vs N-1 regioisomer): > 60 fold; fold more potent against sigma-1 compared to N-1 regioisomer 7aa ([3]; N-2 vs N-1 regioisomer): over 5 fold; consumption by liver microsomes after 60 minutes (in words) [2]: nearly-completely consumed
O=C(c1c2c(nn1-c1ccccc1)CCC(NCCc1ccc(C(F)(F)F)cc1)C2)N1CCCCC1 (stereo not shown) [7bc, (2-Phenyl-5-((4-(trifluoromethyl)phenethyl)amino)-4,5,6,7-tetrahydro-2H-indazol-3-yl)(piperidin-1-yl)methanone] | – | <5 | –
O=C(c1c2c(nn1-c1ccc(F)cc1)CCC(NCc1ccc(F)cc1)C2)N1CCCCC1 (stereo not shown) [7bf, (5-((4-Fluorobenzyl)amino)-2-(4-fluorophenyl)-4,5,6,7-tetrahydro-2H-indazol-3-yl)(piperidin-1-yl)methanone] | – | – | selectivity for sigma-1 against sigma-2 ([3]; sigma-1 over sigma-2): over 500 fold
NC(=O)c1ccc(-n2nc3c(c2C(=O)N2CCCCC2)CC(NCCc2ccccc2)CC3)cc1 (stereo not shown) [7bg, 4-(5-(Phenethylamino)-3-(piperidine-1-carbonyl)-4,5,6,7-tetrahydro-2H-indazol-2-yl)benzamide] | – | <5 | –
CCCn1nc(C(=O)N(C)C)c2c1CCC(OCc1ccc(F)cc1)C2 (stereo not shown) [compound 9, 5-((4-Fluorobenzyl)oxy)-N,N-dimethyl-1-propyl-4,5,6,7-tetrahydro-1H-indazole-3-carboxamide] | completely lost | <5 | activity against sigma-1 (in words) [3]: completely lost
CCCn1nc(C(=O)N(C)C)c2c1CCC(SCc1ccc(F)cc1)C2 (stereo not shown) [compound 11, 5-((4-Fluorobenzyl)thio)-N,N-dimethyl-1-propyl-4,5,6,7-tetrahydro-1H-indazole-3-carboxamide] | completely lost | <5 | activity against sigma-1 (in words) [3]: completely lost
CCCn1nc(C(=O)N(C)C)c2c1CCC(NC(=O)c1ccc(F)cc1)C2 (stereo not shown) [compound 13, 5-(4-Fluorobenzamido)-N,N-dimethyl-1-propyl-4,5,6,7-tetrahydro-1H-indazole-3-carboxamide] | complete loss of activity | <5 | activity against sigma-1 (in words) [3]: complete loss of activity
CCCn1nc(C(=O)N(C)C)c2c1CCC(NS(=O)(=O)c1ccc(F)cc1)C2 (stereo not shown) [compound 14, 5-((4-Fluorophenyl)sulfonamido)-N,N-dimethyl-1-propyl-4,5,6,7-tetrahydro-1H-indazole-3-carboxamide] | complete loss of activity | <5 | activity against sigma-1 (in words) [3]: complete loss of activity
